Drawing on ChEMBL document CHEMBL1127430, “Novel zinc chelators which inhibit the binding of HIV-EP1 (HIV enhancer binding protein) to NF-kappa B recognition sequence” (J Med Chem, 1994), this text covers Binding for two molecules.

Test [1] has as its target Zinc finger protein 40 (Homo sapiens) (UniProt P15822). Conditions: 4.0 mM.
Test [2] has the same target. Nature of the test: Inhibition of human DNA binding to HIV-EP1 (enhancer binding protein) at 1.0 mM concentration.
Test [3] shares this target. Nature of the test: Inhibition of human DNA binding to HIV-EP1 (enhancer binding protein) at 0.05 mM concentration.
The target is the same in test [4]. Nature of the test: Inhibition of human DNA binding to HIV-EP1 (enhancer binding protein) at 0.7 mM concentration and 2.1 mM of ZnSO4. The essentials: (§1)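 Same HIV-EP1 κB-site binding assay: protein with ligand and poly(dI-dC), 30 min at room temperature, in H2O-CH3OH (96:4), then labelled κB oligonucleotide. ZnSO4 at the stated level was introduced either during or after the ligand inhibition reaction. Read-out is percentage of HIV-EP1 bound to DNA.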

Test [5] has the same target. Nature of the test: Inhibition of human DNA binding to HIV-EP1 (enhancer binding protein) at 0.7 mM concentration and 0.7 mM of ZnSO4. Put shortly: as §1
Test [6] shares this target. Nature of the test: Inhibition of human DNA binding to HIV-EP1 (enhancer binding protein) at 0.01 mM concentration.
Test [7] has the same target. Description: Inhibition of human DNA binding to HIV-EP1 (enhancer binding protein) at 0.1 mM concentration.
For test [8] the target is unchanged. Nature of the test: Inhibition of human DNA binding to HIV-EP1 (enhancer binding protein) at 0.7 mM concentration.
Test [9] has the same target. Nature of the test: Inhibition of human DNA binding to HIV-EP1 (enhancer binding protein) at 0.4 mM concentration.

Zinc finger protein 40 (Homo sapiens), sequence (P15822 whole entry, looked up): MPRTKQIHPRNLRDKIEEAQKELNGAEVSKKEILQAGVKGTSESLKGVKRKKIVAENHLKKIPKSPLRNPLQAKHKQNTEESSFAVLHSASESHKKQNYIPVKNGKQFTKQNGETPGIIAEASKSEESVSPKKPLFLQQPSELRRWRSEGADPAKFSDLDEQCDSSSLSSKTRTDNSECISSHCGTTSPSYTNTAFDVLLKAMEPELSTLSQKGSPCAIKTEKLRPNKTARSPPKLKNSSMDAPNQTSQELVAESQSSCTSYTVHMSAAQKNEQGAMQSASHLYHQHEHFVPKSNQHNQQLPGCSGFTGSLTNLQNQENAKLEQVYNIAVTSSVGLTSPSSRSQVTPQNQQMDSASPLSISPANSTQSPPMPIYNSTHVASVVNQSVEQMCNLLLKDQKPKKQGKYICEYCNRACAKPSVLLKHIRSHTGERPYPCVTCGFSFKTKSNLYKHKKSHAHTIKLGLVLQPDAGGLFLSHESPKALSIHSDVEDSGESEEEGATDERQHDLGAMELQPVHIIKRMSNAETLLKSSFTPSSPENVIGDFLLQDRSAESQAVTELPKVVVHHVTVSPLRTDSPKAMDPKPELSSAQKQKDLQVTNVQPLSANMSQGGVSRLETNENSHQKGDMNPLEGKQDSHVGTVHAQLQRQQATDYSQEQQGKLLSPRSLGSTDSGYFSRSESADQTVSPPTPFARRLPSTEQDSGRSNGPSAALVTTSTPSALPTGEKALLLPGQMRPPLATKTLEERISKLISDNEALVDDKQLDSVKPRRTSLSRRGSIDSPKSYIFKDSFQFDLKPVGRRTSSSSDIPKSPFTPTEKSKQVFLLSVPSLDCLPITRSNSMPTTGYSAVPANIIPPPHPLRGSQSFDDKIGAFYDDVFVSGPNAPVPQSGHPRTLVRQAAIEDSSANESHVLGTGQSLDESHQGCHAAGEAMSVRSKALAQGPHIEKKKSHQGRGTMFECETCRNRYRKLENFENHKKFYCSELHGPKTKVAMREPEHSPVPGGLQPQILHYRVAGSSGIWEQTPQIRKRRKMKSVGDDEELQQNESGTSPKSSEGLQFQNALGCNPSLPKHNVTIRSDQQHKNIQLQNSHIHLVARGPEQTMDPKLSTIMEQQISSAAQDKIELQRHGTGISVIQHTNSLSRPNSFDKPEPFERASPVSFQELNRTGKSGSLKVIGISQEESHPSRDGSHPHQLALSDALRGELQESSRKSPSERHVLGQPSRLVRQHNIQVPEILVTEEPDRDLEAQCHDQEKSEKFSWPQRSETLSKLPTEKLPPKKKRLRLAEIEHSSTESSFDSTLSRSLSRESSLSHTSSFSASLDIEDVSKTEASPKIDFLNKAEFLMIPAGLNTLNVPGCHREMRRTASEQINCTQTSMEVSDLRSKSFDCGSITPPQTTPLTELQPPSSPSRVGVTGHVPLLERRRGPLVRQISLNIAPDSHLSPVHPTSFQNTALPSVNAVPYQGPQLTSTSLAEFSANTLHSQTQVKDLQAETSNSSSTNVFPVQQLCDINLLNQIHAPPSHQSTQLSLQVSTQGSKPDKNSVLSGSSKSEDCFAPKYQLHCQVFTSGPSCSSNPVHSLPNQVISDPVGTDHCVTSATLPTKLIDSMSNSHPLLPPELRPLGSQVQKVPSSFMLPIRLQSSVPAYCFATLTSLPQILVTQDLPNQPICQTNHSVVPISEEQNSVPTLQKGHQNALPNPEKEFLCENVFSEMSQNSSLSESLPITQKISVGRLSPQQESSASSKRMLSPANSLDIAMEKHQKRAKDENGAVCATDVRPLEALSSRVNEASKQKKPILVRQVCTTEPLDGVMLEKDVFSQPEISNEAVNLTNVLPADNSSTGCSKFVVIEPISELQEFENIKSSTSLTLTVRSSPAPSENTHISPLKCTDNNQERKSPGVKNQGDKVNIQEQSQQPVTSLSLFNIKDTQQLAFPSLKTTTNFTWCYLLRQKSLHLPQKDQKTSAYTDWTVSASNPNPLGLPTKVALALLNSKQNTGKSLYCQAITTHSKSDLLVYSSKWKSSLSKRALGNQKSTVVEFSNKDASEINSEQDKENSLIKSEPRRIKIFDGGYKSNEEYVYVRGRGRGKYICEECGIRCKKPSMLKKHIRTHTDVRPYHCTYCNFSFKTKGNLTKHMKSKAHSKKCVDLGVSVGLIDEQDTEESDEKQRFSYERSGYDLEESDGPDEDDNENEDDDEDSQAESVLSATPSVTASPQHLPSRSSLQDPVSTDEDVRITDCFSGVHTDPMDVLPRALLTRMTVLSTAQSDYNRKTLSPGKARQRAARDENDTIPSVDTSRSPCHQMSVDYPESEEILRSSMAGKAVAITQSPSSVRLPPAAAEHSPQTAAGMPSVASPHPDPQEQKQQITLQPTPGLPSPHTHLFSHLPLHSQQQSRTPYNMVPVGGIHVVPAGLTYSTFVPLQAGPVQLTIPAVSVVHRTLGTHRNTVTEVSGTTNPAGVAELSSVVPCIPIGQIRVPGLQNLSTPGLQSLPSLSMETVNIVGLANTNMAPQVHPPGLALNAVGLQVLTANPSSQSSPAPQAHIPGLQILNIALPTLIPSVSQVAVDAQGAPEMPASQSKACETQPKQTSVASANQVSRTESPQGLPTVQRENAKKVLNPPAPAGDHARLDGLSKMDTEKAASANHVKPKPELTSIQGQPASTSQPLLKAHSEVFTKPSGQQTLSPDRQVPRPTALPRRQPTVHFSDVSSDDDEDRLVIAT

As for `O=C(O)CN(CCN(CC(=O)O)CC(=O)O)CC(=O)O`, the results for the Binding in test [1] and in test [2] were 16% and 33%, respectively.
On to `COC(=O)[C@H](Cc1c[nH]cn1)NCc1cc(N(C)C)cc(CN[C@@H](Cc2c[nH]cn2)C(=O)OC)n1`, for which the Binding was found to be 81% in test [3]; 100% in test [4]; 0% in test [2]; 100% in [5]; 100% in [6]; 68% in test [7]. Further, the figures for the Binding in [8] and in [9] were 0% and 4%, respectively.
